≈ marks a conversion by molar mass, not a printed value. Square brackets hold non-standard residues; d marks the D form. Peptide text beside a SMILES is read from it. Phe(3-F) = N[C@@H](Cc1cccc(F)c1)C(=O)O
Key:
Type in all cases: functional
Candida albicans [1] = experiment: Zone developed against Candida albicans B-311, when a 12.5 ug/disc was added
Candida albicans [2] = experiment: Zone developed against Candida albicans, when a 25.0 ug/disc was added; 25-31
Candida albicans [3] = experiment: Zone developed against Candida albicans, when a 12.5 ug/disc was added
Candida albicans [4] = experiment: Zone developed against Candida albicans, when a 3.0 ug/disc was added
Candida albicans [5] = experiment: Zone developed against Candida albicans, when a 6.0 ug/disc was added
Candida albicans [6] = experiment: Zone developed against Candida albicans, when a 25.0 ug/disc was added
Candida albicans [7] = experiment: Minimum inhibitory concentration was determined for Candida albicans strain 759, by a microtiter broth dilution assay
Method in brief: (§1)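 Twofold broth dilution in yeast carbon base medium with 200 μg/mL sodium glutamate, compounds 250 to 0.25 μg/mL. Inoculum grown in YCB-glutamate 15 h at 37 °C; final ~10⁴ cfu/mL. Incubated at 37 °C, read at 24 and 48 h for growth inhibition; MIC taken as lowest inhibiting concentration.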

Candida albicans [8] = experiment: Minimum inhibitory concentration was determined for Candida albicans strain B311, by a microtiter broth dilution assay; method in brief: as §1

Compound	Zone size (Candida albicans [1])	Zone size (Candida albicans [3])	Zone size (Candida albicans [4])	Zone size (Candida albicans [5])	Zone size (Candida albicans [6])	MIC (Candida albicans [7])	MIC (Candida albicans [8])	further results
C[C@H](NC(=O)[C@H](C)NC(=O)[C@@H](N)Cc1cccc(F)c1)C(=O)O.N[C@@H](Cc1c[nH]c2ccccc12)C(=O)O	24 mm							
C[C@H](NC(=O)CN)C(=O)O.C[C@H](NC(=O)[C@@H](N)Cc1cccc(F)c1)C(=O)O		0 mm	0 mm	0 mm				Zone size (Candida albicans [2]): 25 mm
C[C@H](NC(=O)CN)C(=O)O.C[C@H](NC(=O)[C@H](C)NC(=O)[C@@H](N)Cc1cccc(F)c1)C(=O)O		18 mm	0 mm	0 mm	25 mm			
C[C@H](N)C(=O)N[C@@H](C)C(=O)N[C@@H](Cc1cccc(F)c1)C(=O)O (H-Ala-Ala-[Phe(3-F)]-OH)						63 µg/mL (≈ 194 µM)	2 µg/mL (≈ 6.15 µM)	
C[C@H](NC(=O)[C@H](C)NC(=O)[C@@H](N)Cc1cccc(F)c1)C(=O)O.NCC(=O)N[C@@H](Cc1ccccc1)C(=O)O		0 mm	0 mm	0 mm	0 mm			
C[C@H](NC(=O)[C@H](C)NC(=O)[C@@H](N)Cc1cccc(F)c1)C(=O)O.O=C(O)[C@@H]1CCCN1	27 mm							
C[C@H](NC(=O)[C@H](C)NC(=O)[C@@H](N)Cc1cccc(F)c1)C(=O)O.N[C@@H](CC(=O)O)C(=O)O	26 mm							
N[C@@H](Cc1cccc(F)c1)C(=O)O						> 250 µg/mL	> 250 µg/mL	
C[C@H](NC(=O)[C@H](C)NC(=O)[C@@H](N)Cc1cccc(F)c1)C(=O)O.N[C@@H](Cc1ccccc1)C(=O)O	0 mm							
C[C@H](NC(=O)[C@H](N)Cc1cccc(F)c1)C(=O)O						> 200 µg/mL	> 200 µg/mL	
C[C@H](NC(=O)[C@H](C)NC(=O)[C@@H](N)Cc1cccc(F)c1)C(=O)O	24 mm					2 µg/mL (≈ 6.15 µM)	0.5 µg/mL (≈ 1.54 µM)	
C[C@H](NC(=O)[C@@H](N)Cc1cccc(F)c1)C(=O)O.NCC(=O)N[C@@H](Cc1ccccc1)C(=O)O		0 mm	0 mm	0 mm	0 mm			
CSCC[C@H](NC(=O)[C@H](CCSC)NC(=O)[C@H](N)Cc1cccc(F)c1)C(=O)O						> 250 µg/mL	> 250 µg/mL	
CC[C@H](C)[C@H](N)C(=O)O.C[C@H](NC(=O)[C@H](C)NC(=O)[C@@H](N)Cc1cccc(F)c1)C(=O)O	27 mm							
CSCC[C@H](NC(=O)[C@H](CCSC)NC(=O)[C@@H](N)Cc1cccc(F)c1)C(=O)O						63 µg/mL (≈ 141 µM)	8 µg/mL (≈ 18 µM)	
C[C@H](NC(=O)[C@@H](N)Cc1cccc(F)c1)C(=O)O						4 µg/mL (≈ 15.7 µM)	2 µg/mL (≈ 7.87 µM)	
C[C@H](NC(=O)[C@H](C)NC(=O)[C@H](N)Cc1cccc(F)c1)C(=O)O						> 250 µg/mL	> 250 µg/mL	
C[C@H](N)C(=O)N[C@@H](C)C(=O)O.C[C@H](NC(=O)[C@@H](N)Cc1cccc(F)c1)C(=O)O		0 mm	0 mm	0 mm	0 mm			
C[C@H](N)C(=O)N[C@@H](C)C(=O)O.C[C@H](NC(=O)[C@H](C)NC(=O)[C@@H](N)Cc1cccc(F)c1)C(=O)O		18 mm	0 mm	16 mm	24 mm			
C[C@H](NC(=O)[C@H](C)NC(=O)[C@@H](N)Cc1cccc(F)c1)C(=O)O.N[C@@H](Cc1c[nH]cn1)C(=O)O	25 mm							
C[C@H](N)C(=O)N[C@@H](C)C(=O)N[C@@H](C)C(=O)O.C[C@H](NC(=O)[C@H](C)NC(=O)[C@@H](N)Cc1cccc(F)c1)C(=O)O		0 mm	0 mm	0 mm	0 mm			
C[C@H](N)C(=O)N[C@@H](C)C(=O)N[C@@H](C)C(=O)O.C[C@H](NC(=O)[C@@H](N)Cc1cccc(F)c1)C(=O)O		0 mm	0 mm	0 mm	0 mm			
